Results on 23 molecules are retold here after ChEMBL document CHEMBL1949657, “Chemical modification of the multitarget neuroprotective compound fisetin” (J Med Chem, 2012).

Calls of active or inactive are those of the source. Some results are limits rather than exact numbers.

Test [1] concerns PC-12. Briefly: Neurotrophic activity in rat PC12 cells assessed as neurite outgrowth at 1 to 10 uM after 24 hrs. The class given is functional, cell-based. The method in brief: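 PC12 cells in N2 medium given derivatives (1–10 μM) for 24 h, fisetin 10 μM as positive control. 100 cells counted in each of three fields. A cell scored positive with ≥1 neurite longer than one cell-body diameter. Tested twice; positives tested a third time.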

For test [2], the system named is N9. The test is described as follows: Antiinflammatory activity in mouse N9 cells assessed as reduction of LPS-induced microglial activation at 1 to 10 uM measured as nitrite level after 24 hrs by Griess reagent-based assay. The class given is functional. More on the design: scale not given: the % may be the effect or the level left. The method in brief:
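N9 microglia in DME with 7.5% DFCS, given 10 μg/ml LPS alone or with derivatives (1–10 μM) for 24 h. Medium spun to remove floating cells, then nitrite measured with Griess reagent, 10 min at room temperature, absorbance 550 nm. Fisetin 10 μM as positive control. Tested twice; positives tested a third time.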
For orientation: The Griess reaction detects nitrite, a stable product of nitric oxide.

A short description of test [3]: Antioxidant activity against ABTS radical assessed as trolox equivalent after 4 mins by TEAC assay. The class given is functional. The method, boiled down:
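ABTS radical cation formed overnight with potassium persulfate and diluted to OD ~0.7 at 734 nm, then mixed with derivative in ethanol. Loss of A734 followed over 4 min. TEAC = slope of % absorbance inhibition vs concentration divided by the slope for Trolox.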

The subject of test [4] is HT-22. Briefly: Neuroprotective activity in mouse HT22 cells assessed as reduction in IAA-induced ischemia after 24 hrs by MTT assay. Type of test: functional, cell-based. The method, boiled down: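 HT22 cells seeded at 5×10^3/well. Next day switched to DMEM + 7.5% DFCS with 20 μM IAA ± derivative doses for 2 h, then IAA-free medium with derivative for 20 h. MTT 2.5 μg/ml for 4 h at 37 °C, solubilised in DMF/SDS pH 4.7, A570 read. Controls for compound toxicity and assay interference. EC50 from dose series; tested twice, third time if EC50 < 1 μM.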
Background: Formazan colour is commonly taken as a measure of viable cells.

The subject of test [5] is HT-22. Briefly: Induction of Nrf2 expression in mouse HT22 cells from 1 to 4 hrs by immunoblotting. Type of test: functional, cell-based. The method, boiled down:
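Nuclear extracts taken from untreated and derivative-treated cells at 1, 2 and 4 h. Equal protein run on 10% SDS-PAGE, blotted to nitrocellulose (Ponceau-S loading check). Probed with anti-Nrf2 (1/1000) and anti-β-actin, HRP secondary, chemiluminescence. Tested twice; positives tested a third time.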

Test [6] concerns HT-22. Briefly: Neuroprotective activity against glutamate-induced GSH loss in mouse HT22 cells assessed as intracellular GSH level at 1 to 10 uM after 24 hrs. The class given is functional, cell-based. The method in brief:
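HT22 cells given derivatives (1–10 μM) with 5 mM glutamate. After 24 h, cell extracts analysed for total intracellular GSH by chemical assay. Fisetin 10 μM as positive control. Tested twice; positives tested a third time.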

Test [7] concerns HT-22. Briefly: Ratio of fisetin EC50 to compound EC50 for neuroprotectivie activity in mouse HT22 cells. The class given is functional.
The subject of test [8] is Oryctolagus cuniculus. The test is described as follows: Neuroprotective activity in New Zealand white rabbit small clot embolism model assessed as reduction in stroke-induced behavioural deficits at 50 mg/kg, iv administered 5 mins post-embolization measured after 24 hrs. The class given is functional, organism-based. More on the design: dose 50 mg/kg, route intravenous.

Setting [9] is: Mus musculus, HT-22, 24 h, read-out: EC50.

Turning to `O=C(/C=C/c1ccc(O)c(O)c1)c1ccc2ccccc2c1O`, the result in test [1], in test [5] and in test [6] was Active. In addition, the Activity in test [2] was 75%; in test [3], 2.8 equiv. In addition, the EC50 in test [4] (setting [9]) amounted to 0.08 µM.

Take `Cc1cc2oc(-c3ccc(N4CCCC4)c(O)c3)c(O)c(=O)c2cc1C`: the outcome in test [1] and in test [6] was Active. Further, the Activity worked out at 21% in test [2] and 2.79 equiv in test [3]. In addition, the EC50 in test [4] (setting [9]) was found to be 0.015 µM. Moreover, in test [5], the result was inactive.

For `COc1ccc(-c2oc3cc(C)c(C)cc3c(=O)c2O)cc1O`, the outcome in test [1] and in test [6] was inactive. For the same molecule, the Activity in test [2] turned out to be 72%; in test [3], 1.74 equiv. Further, the concentration for a half-maximal effect (EC50) in test [4] (setting [9]) amounted to 0.02 µM. Also, the “Ratio EC50” value in test [7] is listed as 10.

In the case of `Cc1cc2oc(-c3ccc(N4CCCC4)cc3)c(O)c(=O)c2cc1C`, the result in test [1] and in test [6] was Active. In addition, the Activity came out at 0% in test [2] and 2.4 equiv in test [3]. In addition, in test [4] (setting [9]), the EC50 was determined as 0.09 µM. Besides, the result in test [5] was inactive.

In the case of `COc1cc(-c2oc3cc(C)c(C)cc3c(=O)c2O)ccc1O`, the result in test [1] and in test [6] was inactive. In addition, the Activity in test [2] stood at 77%; in test [3], 1.89 equiv. Also, the EC50 in test [4] (setting [9]) was 0.04 µM. Further, in test [7], the “Ratio EC50” value is recorded as 10.

On to `Cc1cc(O)c(C(=O)/C=C/c2ccc(O)c(O)c2)cc1C`, for which the result in test [1], in test [5] and in test [6] was Active. In addition, the Activity in test [2] came to 94%; in test [3], 2.7 equiv. Further, the concentration giving a half-maximal response (EC50) in test [4] (setting [9]) was found to be 0.05 µM.

For the molecule `COc1ccc(/C=C/C(=O)c2cc(C)c(C)cc2O)cc1OCc1ccccc1`, the result in test [1], in test [5] and in test [6] was Active. Moreover, the Activity came to 70% in test [2] and 0.12 equiv in test [3]. In test [4] (ht-22), the concentration for a half-maximal effect (EC50) entry is listed as “Not Active”.

For `CN(C)c1ccc(-c2oc3c(ccc4ccccc43)c(=O)c2O)cc1`, the outcome in test [1] and in test [5] was inactive. In addition, the Activity was 0% in test [2] and 0.93 equiv in test [3]. Besides, the EC50 in test [4] (setting [9]) turned out to be 0.04 µM. Besides, the result in test [6] was Active.

Consider `COc1cc(-c2ccc(O)c(O)c2)nc2ccccc12`, for which the result in test [1] and in test [5] was inactive. Further, the Activity was found to be 85% in test [2] and 0.36 equiv in test [3]. For the same molecule, in test [4] (setting [9]), the EC50 worked out at 0.04 µM. In test [7], the “Ratio EC50” value is listed as 75. The outcome in test [6] was Active.

As for `Cc1cc2oc(-c3ccc(N(C)C)cc3)c(O)c(=O)c2cc1C`, the result in test [1] and in test [5] was inactive. Also, the Activity in test [2] stood at 11%; in test [3] it was 3 equiv. Moreover, the concentration for a half-maximal effect (EC50) in test [4] (setting [9]) was 0.02 µM. The result in test [6] was Active.

`O=c1c(O)c(-c2ccc(O)c(O)c2)oc2cc(O)ccc12` [FISETIN]: the outcome in test [1], in test [5] and in test [6] was Active. In addition, the Activity in test [2] amounted to 80%; in test [3], 3 equiv. Further, the EC50 came to 3 µM in test [4] (setting [9]) and 2 µM in test [8].

Turning to `O=c1c(O)c(-c2ccc(O)c(O)c2)oc2ccccc12`, the result in test [1], in test [5] and in test [6] was Active. Moreover, the figures for the Activity in test [2] and in test [3] were 80% and 2 equiv, respectively. In test [4] (setting [9]), the concentration for a half-maximal effect (EC50) worked out at 0.5 µM. The “Ratio EC50” value in test [7] is 6.

As to `COc1cc(-c2oc3c(ccc4ccccc43)c(=O)c2O)ccc1O`, in test [1], the result was Active. The values for the Activity in test [2] and in test [3] were 78% and 0.63 equiv, respectively. Besides, the EC50 in test [4] (setting [9]) is above 0.5 µM. In test [6], the outcome was inactive.

`Oc1ccc(-c2cc(OC3CCCC3)c3ccccc3n2)cc1O` [CMS-121]: the result in test [1] and in test [6] was Active. In addition, the values for the Activity in test [2] and in test [3] were 82% and 0.4 equiv, respectively. The EC50 in test [4] (setting [9]) was 0.007 µM. Further, the result in test [5] was inactive.

As for `COc1cc(-c2oc3c(ccc4ccccc43)c(=O)c2O)ccc1OCc1ccccc1`, in test [1], the outcome was Active. Also, the Activity in test [2] came out at 88%; in test [3], 0 equiv. Further, in test [4] (setting [9]), the concentration for a half-maximal effect (EC50) came out at 0.08 µM. Moreover, in test [6], the outcome was inactive.

With `COc1cc(/C=C/C(=O)c2ccc3ccccc3c2O)ccc1OCc1ccccc1`, the result in test [1] and in test [6] was inactive. Also, the Activity was determined as 9% in test [2] and 0.15 equiv in test [3]. Moreover, in test [4] (setting [9]), the concentration giving a half-maximal response (EC50) stood at 0.5 µM.

Take `O=c1c(O)c(-c2ccc(O)c(O)c2)oc2c1ccc1ccccc12`: the result in test [1] was Active. The Activity in test [2] is 91%; in test [3], 2.4 equiv. Also, the EC50 in test [4] (setting [9]) is 0.09 µM. In test [6], the result was inactive.

For `O=c1c(O)c(-c2ccc(N3CCCC3)c(O)c2)oc2c1ccc1ccccc12`, the outcome in test [1] and in test [6] was Active. The Activity was found to be 50% in test [2] and 2.1 equiv in test [3]. For the same molecule, the EC50 in test [4] (setting [9]) was determined as 0.005 µM. Also, in test [7], the “Ratio EC50” value came to 600. In addition, the outcome in test [5] was inactive.

For the molecule `COc1ccc(-c2cc(OC)c3ccccc3n2)cc1O`, the result in test [1] and in test [6] was inactive. The Activity stood at 69% in test [2] and 0.24 equiv in test [3]. Besides, the EC50 entry in test [4] (ht-22) is “Not Active”.

Take `O=c1cc(-c2ccc(O)c(O)c2)oc2c1ccc1ccccc12`: the outcome in test [1] was Active. Also, the Activity in test [2] was found to be 55%; in test [3], 0.18 equiv. The EC50 in test [4] (setting [9]) is 0.08 µM. Besides, the outcome in test [6] was inactive.

`COc1cc(-c2cc(=O)c3cc(C)c(C)cc3o2)ccc1O`: the outcome in test [1] and in test [6] was inactive. Also, the Activity in test [2] was found to be 41%; in test [3] it was 0.12 equiv. In addition, the EC50 in test [4] (setting [9]) was 0.03 µM. The “Ratio EC50” value in test [7] is on record as 10.

For the molecule `CCOc1ccc(-c2cc(OC)c3ccccc3n2)cc1OCC`, the result in test [1] and in test [6] was inactive. The Activity in test [2] is 76%; in test [3], 0.12 equiv. The EC50 entry in test [4] (ht-22) is “Not Active”.

On to `Cc1cc2oc(-c3ccc(O)c(O)c3)cc(=O)c2cc1C`, for which the result in test [1] and in test [6] was inactive. The Activity in test [2] was 93%; in test [3], 0.27 equiv. For the same molecule, the EC50 in test [4] (setting [9]) was 0.25 µM.

By EC50 is commonly meant the concentration at which the effect is half-maximal.
